Assay results: the M2OR odorant receptor database

These compounds were tested against T1, OR2W3 (Homo sapiens) (UniProt Q7Z3T1). Settings: stereoisomer not certain.
T1 sequence (whole entry): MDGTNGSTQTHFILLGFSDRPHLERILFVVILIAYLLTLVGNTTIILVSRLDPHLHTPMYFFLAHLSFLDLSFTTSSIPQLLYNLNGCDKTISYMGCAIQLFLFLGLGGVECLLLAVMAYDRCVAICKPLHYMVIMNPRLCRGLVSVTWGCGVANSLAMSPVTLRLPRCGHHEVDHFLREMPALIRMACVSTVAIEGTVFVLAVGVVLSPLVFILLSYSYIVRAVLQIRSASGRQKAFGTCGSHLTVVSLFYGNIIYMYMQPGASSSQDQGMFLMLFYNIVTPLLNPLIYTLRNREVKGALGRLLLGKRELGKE
How it was run: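 Assay methods differ from source to source, frequently being transient luciferase assays in mammalian cell lines. For each receptor–molecule pair, the label responsive (active) applies when the original authors judged the measured signal statistically different from baseline, and non-responsive (inactive) applies otherwise.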

Odorant receptor agonist call, inactive:
Cc1cccc(C)c1C
Cc1ccc(C(C)C)cc1
CC(C)=CCCC(C)=CCO
CC1=CCC2CC1C2(C)C (stereo unspecified)
CCCCCCCCCCCC(=O)OCC
CCCCCCCCCCCCCCC(=O)O
CCCCCCCC(=O)OCC
CCCC(=O)CC
CCCCCCCCCCCCCC(=O)OCC
CCCCCCCCCCCCCCCC(=O)[O-].[H+]
CCCCCCCCCCCCCCCC(=O)OC
Cc1cnc(C)cn1
CCC(C)CO (stereo unspecified)
CCCO
CCCCCCCCCCCCCCCC(=O)OCC
CC(O)C(=O)[O-].[H+] (stereo unspecified)
CCCCOCC(C)O (stereo unspecified)
COc1ccc2[nH]cc(CCNC(C)=O)c2c1
CCCCCCCCCCCC(=O)OC
CCCCCCCCCC(=O)OC
CCCCC(=O)C(C)=O
CCCCCCCCCCCCCCCCCC(=O)OC
O=c1ccc2ccccc2o1
CCCCCCCCCC(=O)OCC
CCCCCCCCCCCCCCCCCC(=O)[O-].[H+]
CCCCCCCCO
CCCCCCCCCCCCO
CCCCCCCCCCCCCC(=O)OC
C=C(C)C1CC=C(C)CC1 (stereo unspecified)
CCC(=O)O
CC(C)=CCCC(C)=CCCC(C)=CCO
CCCCCCCCCCCCCC(=O)O
CCC(O)CC
CCCCCCCCCCCC(=O)O
C=C1CCC2CC1C2(C)C (stereo unspecified)
CC(=O)O
